Measurements taken from ChEMBL document CHEMBL5705890, “Antitumor activity of an allosteric inhibitor of centromere-associated protein-E” (Proc Natl Acad Sci U S A, 2010).

Tests used:
NCI-H23 = assay: Anticancer activity against human NCI-H23 cells assessed as cell doubling measured for 72 hrs by DAPI staining based analysis; assay type: functional
ST486 = assay: Anticancer activity against human ST486 cells assessed as cell growth inhibition measured after 72 hrs by DAPI staining based analysis; assay type: functional
SK-N-DZ = assay: Anticancer activity against human SK-N-DZ cells assessed as cell growth inhibition measured after 72 hrs by DAPI staining based analysis; assay type: functional
SW780 = assay: Anticancer activity against human SW780 cells assessed as cell growth inhibition measured after 72 hrs by DAPI staining based analysis; assay type: functional
MC-IXC = assay: Anticancer activity against human MC-IXC cells assessed as cell growth inhibition measured after 72 hrs by DAPI staining based analysis; assay type: functional
NCI-H747 = assay: Anticancer activity against human NCI-H747 cells assessed as cell growth inhibition measured after 72 hrs by DAPI staining based analysis; assay type: functional
DBTRG-05MG = assay: Anticancer activity against human DBTRG-05MG cells assessed as cell doubling measured for 72 hrs by DAPI staining based analysis; assay type: functional
SK-OV-3 = assay: Antitumor activity against human SK-OV-3 cells in xenograft model assessed as difference between median time to endpoint time of treated versus control group at 62.5 mg/kg; assay type: functional
AN3-CA = assay: Anticancer activity against human AN3-CA cells assessed as cell doubling measured for 72 hrs by DAPI staining based analysis; assay type: functional
HCT-116 = assay: Antitumor activity against human HCT-116 cells in xenograft model assessed as difference between median time to endpoint time of treated versus control group at 125 mg/kg; assay type: functional
SH-4 = assay: Anticancer activity against human SH-4 cells assessed as cell doubling measured for 72 hrs by DAPI staining based analysis; assay type: functional
SW 962 = assay: Anticancer activity against human SW 962 cells assessed as cell growth inhibition measured after 72 hrs by DAPI staining based analysis; assay type: functional
NCI-H460 = assay: Antitumor activity against human NCI-H460 cells in xenograft model assessed as tumor growth delay at 62.5 mg/kg relative to control; assay type: functional
SW 954 = assay: Anticancer activity against human SW 954 cells assessed as cell doubling measured for 72 hrs by DAPI staining based analysis; assay type: functional
SW756 = assay: Anticancer activity against human SW756 cells assessed as cell doubling measured for 72 hrs by DAPI staining based analysis; assay type: functional
T84 [1] = assay: Anticancer activity against human T84 cells assessed as cell growth inhibition measured after 72 hrs by DAPI staining based analysis; assay type: functional
M14 = assay: Anticancer activity against human M14 cells assessed as cell doubling measured for 72 hrs by DAPI staining based analysis; assay type: functional
SCC-4 = assay: Anticancer activity against human SCC-4 cells assessed as cell growth inhibition measured after 72 hrs by DAPI staining based analysis; assay type: functional
MX1 = assay: Anticancer activity against human MX1 cells assessed as cell growth inhibition measured after 72 hrs by DAPI staining based analysis; assay type: functional
T-24 = assay: Anticancer activity against human T24 cells assessed as cell doubling measured for 72 hrs by DAPI staining based analysis; assay type: functional
SK-MEL3 = assay: Anticancer activity against human SK-MEL3 cells assessed as cell doubling measured for 72 hrs by DAPI staining based analysis; assay type: functional
IGROV-1 = assay: Anticancer activity against human IGROV-1 cells assessed as cell doubling measured for 72 hrs by DAPI staining based analysis; assay type: functional
ES-2 = assay: Anticancer activity against human ES2 cells assessed as cell doubling measured for 72 hrs by DAPI staining based analysis; assay type: functional
NCI-H82 = assay: Anticancer activity against human NCI-H82 cells assessed as cell doubling measured for 72 hrs by DAPI staining based analysis; assay type: functional
NCI-H209 = assay: Anticancer activity against human NCI-H209 cells assessed as cell growth inhibition measured after 72 hrs by DAPI staining based analysis; assay type: functional
Hep 3B2 = assay: Anticancer activity against human Hep3B cells assessed as cell doubling measured for 72 hrs by DAPI staining based analysis; assay type: functional
SF-295 = assay: Anticancer activity against human SF-295 cells assessed as cell growth inhibition measured after 72 hrs by DAPI staining based analysis; assay type: functional
A549 = assay: Anticancer activity against human A549 cells assessed as cell growth inhibition measured after 72 hrs by DAPI staining based analysis; assay type: functional
Procedure, shortened: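 Cells were seeded and, after 24 h, DNA content was read as T0. Cells were then exposed to varying drug concentrations for a further 72 h (T72). Fixed cells were DAPI-stained and DNA content measured by automated imaging. T72 values were normalized to T0. GI50 is the concentration giving 50% growth inhibition between T0 and Ymax, obtained by curve fitting.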

RD = assay: Anticancer activity against human RD cells assessed as cell growth inhibition measured after 72 hrs by DAPI staining based analysis; assay type: functional
BFTC-905 = assay: Anticancer activity against human BFTC-905 cells assessed as cell doubling measured for 72 hrs by DAPI staining based analysis; assay type: functional
T84 [2] = assay: Anticancer activity against human T84 cells assessed as cell doubling measured for 72 hrs by DAPI staining based analysis; assay type: functional
BT-474 = assay: Anticancer activity against human BT-474 cells assessed as cell doubling measured for 72 hrs by DAPI staining based analysis; assay type: functional
SCC-9 = assay: Anticancer activity against human SCC-9 cells assessed as cell growth inhibition measured after 72 hrs by DAPI staining based analysis; assay type: functional
NCI-H2052 = assay: Anticancer activity against human NCI-H2052 cells assessed as cell growth inhibition measured after 72 hrs by DAPI staining based analysis; assay type: functional
[3] = biological target: Centromere-associated protein E (Homo sapiens, UniProt Q02224, I182L/K184T); assay: Binding affinity to human CENP-E I182L/K184T mutant assessed as inhibition constant
Centromere-associated protein E, sequence (Q02224 whole entry I182L/K184T): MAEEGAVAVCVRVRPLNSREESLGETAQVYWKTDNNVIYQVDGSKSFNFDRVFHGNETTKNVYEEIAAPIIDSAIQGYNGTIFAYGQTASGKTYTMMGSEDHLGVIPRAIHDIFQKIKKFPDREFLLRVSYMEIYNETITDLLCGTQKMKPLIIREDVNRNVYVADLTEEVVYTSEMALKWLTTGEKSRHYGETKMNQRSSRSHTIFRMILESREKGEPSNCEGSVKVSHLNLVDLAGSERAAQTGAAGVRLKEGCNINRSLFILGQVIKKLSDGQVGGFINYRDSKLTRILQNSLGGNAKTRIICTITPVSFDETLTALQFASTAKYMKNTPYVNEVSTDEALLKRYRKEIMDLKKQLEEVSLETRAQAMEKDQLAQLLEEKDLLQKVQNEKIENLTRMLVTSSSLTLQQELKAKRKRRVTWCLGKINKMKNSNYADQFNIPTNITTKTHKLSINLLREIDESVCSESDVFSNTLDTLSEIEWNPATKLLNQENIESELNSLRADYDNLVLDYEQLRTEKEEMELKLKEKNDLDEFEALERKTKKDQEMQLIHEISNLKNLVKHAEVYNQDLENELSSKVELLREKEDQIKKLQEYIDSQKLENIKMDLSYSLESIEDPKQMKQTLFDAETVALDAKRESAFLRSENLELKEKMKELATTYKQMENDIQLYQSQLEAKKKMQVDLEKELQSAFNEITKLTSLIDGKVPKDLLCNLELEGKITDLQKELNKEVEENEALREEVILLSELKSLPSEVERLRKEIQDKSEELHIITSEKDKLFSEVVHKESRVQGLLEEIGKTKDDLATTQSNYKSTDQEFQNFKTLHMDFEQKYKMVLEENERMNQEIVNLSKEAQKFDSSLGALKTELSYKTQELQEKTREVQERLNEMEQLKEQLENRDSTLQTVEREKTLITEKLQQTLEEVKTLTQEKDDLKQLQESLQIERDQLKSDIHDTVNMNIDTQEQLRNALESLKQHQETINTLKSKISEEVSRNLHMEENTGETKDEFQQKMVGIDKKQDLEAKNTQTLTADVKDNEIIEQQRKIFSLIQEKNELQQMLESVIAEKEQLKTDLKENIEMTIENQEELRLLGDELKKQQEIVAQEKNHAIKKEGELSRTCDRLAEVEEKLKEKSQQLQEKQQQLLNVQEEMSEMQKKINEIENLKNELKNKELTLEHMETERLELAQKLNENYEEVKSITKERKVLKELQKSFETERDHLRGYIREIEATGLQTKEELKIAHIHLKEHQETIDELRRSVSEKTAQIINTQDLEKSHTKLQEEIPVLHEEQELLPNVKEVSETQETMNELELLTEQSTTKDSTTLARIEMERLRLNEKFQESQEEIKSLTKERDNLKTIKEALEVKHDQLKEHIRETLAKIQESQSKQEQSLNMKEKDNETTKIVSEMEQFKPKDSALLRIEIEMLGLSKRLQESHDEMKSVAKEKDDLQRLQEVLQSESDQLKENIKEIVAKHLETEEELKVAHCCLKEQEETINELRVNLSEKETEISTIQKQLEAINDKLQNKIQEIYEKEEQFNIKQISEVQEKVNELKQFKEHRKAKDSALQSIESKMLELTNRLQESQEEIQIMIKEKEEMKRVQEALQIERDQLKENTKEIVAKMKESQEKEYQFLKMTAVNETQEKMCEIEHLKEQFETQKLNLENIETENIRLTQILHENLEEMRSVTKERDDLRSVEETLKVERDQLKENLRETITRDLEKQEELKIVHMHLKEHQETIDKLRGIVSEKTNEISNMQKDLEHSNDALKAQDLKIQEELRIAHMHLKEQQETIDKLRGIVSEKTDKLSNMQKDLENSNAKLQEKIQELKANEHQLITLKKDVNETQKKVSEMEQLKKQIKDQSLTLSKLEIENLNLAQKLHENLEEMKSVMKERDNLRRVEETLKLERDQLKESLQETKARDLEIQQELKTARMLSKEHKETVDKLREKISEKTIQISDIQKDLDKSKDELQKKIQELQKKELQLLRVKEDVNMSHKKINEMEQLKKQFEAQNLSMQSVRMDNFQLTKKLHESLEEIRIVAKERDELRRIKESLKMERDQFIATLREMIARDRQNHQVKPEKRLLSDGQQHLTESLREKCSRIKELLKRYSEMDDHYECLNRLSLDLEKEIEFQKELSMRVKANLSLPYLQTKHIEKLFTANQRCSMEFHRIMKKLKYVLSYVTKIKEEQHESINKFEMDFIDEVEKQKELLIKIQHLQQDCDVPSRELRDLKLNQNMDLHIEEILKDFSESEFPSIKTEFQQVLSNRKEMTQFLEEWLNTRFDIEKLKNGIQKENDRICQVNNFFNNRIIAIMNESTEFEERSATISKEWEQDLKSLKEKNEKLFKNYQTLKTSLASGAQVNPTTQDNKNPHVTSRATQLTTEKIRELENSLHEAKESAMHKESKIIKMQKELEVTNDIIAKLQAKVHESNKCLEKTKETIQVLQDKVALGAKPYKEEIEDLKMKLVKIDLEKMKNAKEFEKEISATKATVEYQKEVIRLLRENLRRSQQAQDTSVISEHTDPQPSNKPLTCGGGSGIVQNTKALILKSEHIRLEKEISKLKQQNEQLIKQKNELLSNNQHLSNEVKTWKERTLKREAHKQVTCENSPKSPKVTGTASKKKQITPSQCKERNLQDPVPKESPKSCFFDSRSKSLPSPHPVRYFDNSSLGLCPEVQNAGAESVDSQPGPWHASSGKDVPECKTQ

EFM-19 = assay: Anticancer activity against human EFM-19 cells assessed as cell growth inhibition measured after 72 hrs by DAPI staining based analysis; assay type: functional
Procedure, shortened: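 Cells seeded, DAPI-stained DNA content of fixed cells read by imaging 24 h after seeding (T0), and again after a further 72 h exposure to a range of drug concentrations (T72). T72 values were normalized to T0. Curve fits gave the concentration producing 50% growth inhibition relative to T0 and Ymax (GI50).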

HT-1080 = assay: Anticancer activity against human HT-1080 cells assessed as cell growth inhibition measured after 72 hrs by DAPI staining based analysis; assay type: functional
BeWo = assay: Anticancer activity against human BeWo cells assessed as cell doubling measured for 72 hrs by DAPI staining based analysis; assay type: functional
DU-4475 = assay: Anticancer activity against human DU-4475 cells assessed as cell doubling measured for 72 hrs by DAPI staining based analysis; assay type: functional
RKO = assay: Anticancer activity against human RKO cells assessed as cell growth inhibition measured after 72 hrs by DAPI staining based analysis; assay type: functional
SW-403 = assay: Anticancer activity against human SW403 cells assessed as cell growth inhibition measured after 72 hrs by DAPI staining based analysis; assay type: functional
UMUC3 = assay: Anticancer activity against human UM-UC-3 cells assessed as cell doubling measured for 72 hrs by DAPI staining based analysis; assay type: functional

Work on `CC(C)Oc1ccc(C(=O)N[C@H](CNC(=O)CN(C)C)Cc2ccc(-c3cn4cccc([C@H](C)O)c4n3)cc2)cc1Cl` [GSK-923295A] yielded an Activity (NCI-H23) of 2.04, a GI50 (ST486) of 26 nM and a GI50 (SK-N-DZ) of 69 nM. It also gave a GI50 (SW780) of 30 nM, a GI50 (MC-IXC) of 27 nM and a GI50 (NCI-H747) of 163 nM. It also gave an Activity (DBTRG-05MG) of 1.33, a Time (SK-OV-3) of 71.6 days and an Activity (AN3-CA) of 1.74. For the same compound, the Time (HCT-116) was 10.4 days, the Activity (SH-4) was 3.12 and the GI50 (SW 962) was 21 nM. The Activity (NCI-H460) was 87%, the Activity (SW 954) was 1.62 and the Activity (SW756) was 2.36. For the same compound, the GI50 (T84 [1]) was 75 nM, the Activity (M14) was 2.27 and the GI50 (SCC-4) was 28 nM. For the same compound, the GI50 (MX1) was 30 nM, the Activity (T-24) was 1.57 and the Activity (SK-MEL3) was 1.11. It also gave an Activity (IGROV-1) of 2.69, an Activity (ES-2) of 3.69 and an Activity (NCI-H82) of 2. It also gave a GI50 (NCI-H209) of 20 nM, an Activity (Hep 3B2) of 2.37 and a GI50 (SF-295) of 35 nM. It also gave a GI50 (A549) of 21 nM, a GI50 (RD) of 28 nM and an Activity (BFTC-905) of 3.49. For the same compound, the Activity (T84 [2]) was 2.77, the Activity (BT-474) was 1.17 and the GI50 (SCC-9) was 24 nM. For the same compound, the GI50 (NCI-H2052) was 44 nM, the Ki [3] was 18 nM and the GI50 (EFM-19) was 28 nM. It also gave a GI50 (HT-1080) of 24 nM, an Activity (BeWo) of 2.95 and an Activity (DU-4475) of 2.05. It also gave a GI50 (RKO) of 53 nM, a GI50 (SW-403) of 24 nM and an Activity (UMUC3) of 2.44.
